# Compound activity (PubChem BioAssay)
# Hits are enriched below; roughly 2.7% of the tested compounds scored in any of these assays.
# NR2E3 ag-1 – activates human photoreceptor nuclear receptor NR2E3; actives 0.12% (n = 320,000); inhibition of corepressor binding, % at 4.78 µM; Q9Y5X4; GST-NR2E3/biotin-RetCOR TR-FRET, 1536-well;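 active = percent inhibition above the cutoff of mean plus 3 SD of all tested compounds, set per screening campaign, cut at about 20% in these data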
# Target sequence (Q9Y5X4 whole entry, looked up): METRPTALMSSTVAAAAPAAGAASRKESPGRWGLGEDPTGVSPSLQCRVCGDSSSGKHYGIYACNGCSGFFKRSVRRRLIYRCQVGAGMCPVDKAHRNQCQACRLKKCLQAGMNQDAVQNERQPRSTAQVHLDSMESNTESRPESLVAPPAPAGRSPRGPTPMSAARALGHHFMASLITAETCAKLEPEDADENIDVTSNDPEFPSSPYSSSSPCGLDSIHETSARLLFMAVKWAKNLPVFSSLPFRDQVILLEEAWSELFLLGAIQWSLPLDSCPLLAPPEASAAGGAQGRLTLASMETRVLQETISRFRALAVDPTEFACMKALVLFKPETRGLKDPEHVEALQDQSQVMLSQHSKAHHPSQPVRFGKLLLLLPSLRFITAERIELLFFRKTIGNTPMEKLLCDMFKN
#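 System: GST-tagged NR2E3 plus biotinylated RetCOR corepressor; Amount: 1.35 nM GST-tagged NR2E3 final; Dosing: single nominal compound dose of 4.8 µM; Schedule: 5 h incubation at 4 °C; Technique: TR-FRET with europium anti-GST and streptavidin-D2, 340 nm excitation; Controls: biotin wells as high control, 0.6% DMSO wells as low control.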
# MC4R antagonist – human MC4R antagonism in cAMP assay; P32245; MC4R-expressing cells, MTII-stimulated cAMP, LANCE TR-FRET; inhibition, % at 6.5 µM; actives 0.48% (n = 360,000); AID 540295;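 active = inhibition above its plate's cutoff, the mean of tested wells on that plate plus 3 SD, cut at about 29% in these data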
#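 Material: human MC4R-expressing U2OS cells. Probe or stimulus: Melanotan II challenge. Dosing: 6.5 µM single dose. Times: 30-min compound, 1-h challenge, 1-h detection, room temperature. Technique: TR-FRET with Eu-cAMP and labeled anti-cAMP, 671 nm. Replication: singlicate.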
# MC4R ag barr – human MC4R agonism via beta-arrestin; P32245; U2OS MC4R beta-arrestin complementation, luminescence; percent of melanotan II response, DMSO zero; activation, % at 8.9 µM; actives 0.98% (n = 360,000); AID 540308;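 active = activation above a per-plate cutoff, the mean activation of sample wells on that plate plus 3 SD, cut at about 8% in these data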
# PG9 binder – small molecules binding HIV-1 gp120 antibody PG9. TR-FRET gp120-PG9 antibody binding. inhibition, % at 6.7 µM. actives 0.43% (n = 360,000). AID 624416; in the data active = inhibition above about 8.5%
# NR1D1 modulator – Rev-erb alpha (human) modulation. Rev-erbα–FITC-DNA binding, fluorescence polarization, 90 min. actives 0.79% (n = 370,000). activity, % at 10 µM. P20393;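 active = activity above about 14%, limit read from the data; passing the limit was not always enough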
# NR2E3 ag-2 – human photoreceptor-specific nuclear receptor agonism; actives 0.35% (n = 360,000); Q9Y5X4; CHO-S Gal4-NCOR/VP16-NR2E3 two-hybrid, luciferase; inhibition of corepressor binding, % at 3.98 µM;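 active = inhibition above the mean of all tested compounds plus 3 SD, cut at about 70% in these data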;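 also: higher means lower luciferase signal from less NR2E3 corepressor binding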
# NR2E3 ag conf – NR2E3 agonism confirmed in two-hybrid assay; shares compounds with NR2E3 ag-2; CHO-S mammalian two-hybrid NR2E3-NCOR, luciferase luminescence; inhibition, % at 3.98 µM; actives 51% (n = 2,300);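 active = average inhibition above a cutoff equal to the mean inhibition of all tested compounds plus one SD, cut at about 70% in these data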
# GAL4-VP16 luc – reduces GAL4-VP16 reporter signal in NR2E3 counterscreen; actives 29% (n = 2,300); CHO-S GAL4-VP16 luciferase reporter, luminescence; AID 624379; shares compounds with NR2E3 ag-2; inhibition, % at 3.98 µM;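 active = mean inhibition above a cutoff equal to the average over all tested compounds plus one standard deviation, cut at about 70% in these data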;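 also: luciferase from a UAS reporter driven by GAL4-VP16 transactivation; higher means less reporter light so more repression of VP16 activity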
# Numbers stand for hits; i = inactive; nt = no result given.
SMILES,NR2E3 ag-1,MC4R antagonist,MC4R ag barr,PG9 binder,NR1D1 modulator,NR2E3 ag-2,NR2E3 ag conf,GAL4-VP16 luc
CN1CCc2c(sc(NC(=O)c3ccc([N+](=O)[O-])o3)c2C(N)=O)C1,i,i,i,i,i,i,i,i
CC(C)C(Sc1nc(-c2ccccc2)cc(-c2ccccc2)c1C#N)C(=O)O (centres undefined),i,i,i,i,i,i,i,i
NC(CO)c1csc(Nc2ccc(C(F)(F)F)cn2)n1 (centres undefined),nt,i,i,i,i,i,nt,nt
O=C(NCC1CCCO1)C1C2C=CC3(CN(Cc4cccs4)C(=O)C13)O2 (centres undefined),i,i,i,i,i,i,nt,nt
COc1cccc(C(=O)Nc2ccccc2C(=O)NC2CC2)c1,i,i,i,i,i,i,nt,nt
COc1ccc(-c2nc3ccccc3[nH]2)cc1,i,i,i,i,i,i,nt,nt
CO/N=C/NC(=O)NOCc1ccc(Cl)cc1Cl,i,i,i,i,i,i,nt,nt
Cc1ccc(CNC(=O)c2ccc(N3CCC4(CC3)CC(c3cccc(Br)c3)=NO4)c([N+](=O)[O-])c2)cc1,i,i,i,i,i,i,nt,nt
c1ccc2c(c1)CCN(c1ncnc3c1[nH]c1ccccc13)C2,i,i,i,i,i,89,95,88
O=c1[nH]c2ccc(S(=O)(=O)N3CCN(c4ccccc4F)CC3)cc2s1,i,i,i,i,i,i,i,i
CCC(=O)N1CCc2cc(S(=O)(=O)CCC(=O)N3CCN(c4ccc(Cl)cc4)CC3)ccc21,i,i,i,i,i,i,i,i
CC(=NNC(=S)N1CCN(C2CCCCCC2)CC1)c1ccccn1,nt,i,i,i,i,78,i,i
CN(C)S(=O)(=O)c1ccc(C(=O)Nc2cc(S(=O)(=O)Nc3ccccc3Cl)ccc2N2CCCCC2)cc1,i,i,i,i,i,i,85,i
CN1c2ccccc2C(=O)/C(=C\Nc2ccc(F)cc2)S1(=O)=O,i,i,i,i,i,i,nt,nt
CN(C)S(=O)(=O)c1cccc(CSCc2cccc(S(=O)(=O)N(C)C)c2)c1,i,i,i,i,i,88,94,81
COc1cc(OC)cc(-c2c(Sc3ccccc3)c3cc(-c4ccc(OC)nc4)ccc3n2C)c1,nt,nt,nt,i,i,i,nt,nt
CN(CCOc1ccc(Cl)cc1)C(=O)c1cccc(S(=O)(=O)N2CCN(c3ccccc3)CC2)c1,nt,i,i,i,i,84.6,92.5,81.2
C/C(=N\NC(=O)C1CCCN(S(=O)(=O)c2ccccc2)C1)c1ccccn1 (centres undefined),i,i,i,i,i,i,nt,nt
CCSc1nsc(NC(=O)Nc2cccc(F)c2)n1,i,i,i,i,i,93,99,84
CC(Sc1nc2ccccc2c(=O)n1C)C(=O)N(C)C1CCCCC1 (centres undefined),i,i,i,i,i,95,92,76
Cc1ccc(S(=O)(=O)N2CCC(=O)N(CCOCc3cccc(Cl)c3)CC2)cc1,i,i,i,i,i,i,nt,nt
O=C(NC(=C(Cl)Cl)S(=O)(=O)c1ccc(Cl)cc1)c1ccccc1,i,i,i,i,i,i,i,i
O=C(c1cc(COc2ccc3ncccc3c2)on1)N1CCC[C@H]1CO,i,i,i,i,i,81,i,i
Cc1ccc(-c2csc3ncnc(Sc4nnc(CN5CCCCCC5=O)o4)c23)cc1,i,i,i,i,i,i,i,i
O=C(NC1CCCCCCC1)c1cc(COc2ccc3ncccc3c2)on1,nt,i,i,i,i,80,95,88
SMILES,NR2E3 ag-1,MC4R antagonist,MC4R ag barr,PG9 binder,NR1D1 modulator,NR2E3 ag-2,NR2E3 ag conf,GAL4-VP16 luc
COc1ccc(CNC(=S)Nc2cc(OC)ccc2OC)cc1,i,i,i,i,i,i,nt,nt
CC(=NNC(=S)N1CC2CCC(CC2)C1)c1cnccn1,nt,i,i,i,i,76,i,i
CCOCCCNC(=O)c1cc(-c2cccnc2)nc2ccc(S(=O)(=O)N3CCC(C)CC3)cc12,i,i,i,nt,nt,i,nt,nt
O=C(O)CSCC(=O)Nc1ccc(-c2nc3ccccc3s2)cc1,i,i,i,i,i,i,nt,nt
Cc1nc2ccccc2cc1OCc1ccccc1,i,i,8.5,i,i,73,70,i
O=C(Nc1cccnc1)c1cc(-c2ccc(Cl)c(Cl)c2)on1,i,i,i,i,i,i,nt,nt
C/C(=N\Nc1ccccn1)c1ccc(Br)s1,i,i,i,i,i,i,nt,nt
COc1ccc(CN(Cc2nc3ccccc3c(=O)[nH]2)C(=O)C(C)(C)C)cc1,i,i,i,i,i,i,nt,nt
CCOc1ccc2nc(NC(=O)C3CCN(c4cnccn4)CC3)sc2c1,i,i,i,i,i,i,i,i
CC(C)(NO)/C(=N/O)c1ccc(Br)cc1,i,i,i,i,i,i,i,i
Cc1cccc(OCCCC(=O)Nc2nc3ccccc3[nH]2)c1,i,i,i,i,i,i,72.4,i
Cc1c(C(=O)Nc2ccc(OC(F)(F)F)cc2)sc2nc3n(c(=O)c12)CCC3,i,i,i,i,i,77,88,i
O=C(COC(=O)c1ccc(S(=O)(=O)N2CCCC2)cc1)Nc1cccc(Br)c1,i,i,i,i,i,i,nt,nt
CC(O)(c1cccnc1)c1nc(-c2cccc(C(F)(F)F)c2)cs1 (centres undefined),nt,i,i,i,i,i,i,i
COC(=O)c1ccc(C)c(NC(=O)c2ccc(Cn3cc([N+](=O)[O-])cn3)o2)c1,i,i,i,i,i,i,nt,nt
COc1ccc(-c2cc(C(F)(F)F)nc(SCC(=O)Nc3ccc4c(c3)OCO4)n2)cc1,i,i,i,i,i,i,nt,nt
CC(C)NC(=S)N/N=C/c1cc(Br)ccc1O,i,i,i,i,i,72,i,i
c1ccc(COc2cccc(-c3cc4nc(NCCOc5ccccc5)ccn4n3)c2)cc1,nt,i,i,i,i,i,nt,nt
Cc1ccc(CN2CCN(/N=C/c3ccc(C)s3)CC2)c(C)c1,i,i,i,i,i,i,nt,nt
COc1ccc(/C=N/NC(=O)c2ccncc2)cc1OC,i,i,i,i,i,i,nt,nt
CC(C)CC(N)c1csc(NC(=O)c2cc(C(C)(C)C)nn2Cc2ccccc2)n1 (centres undefined),nt,i,i,i,i,i,i,i
